# Measured values gathered from unrelated publications.
# Compare with care: the assays were run in different laboratories.
# Read-out: cell growth or viability
SMILES,cell line,assay,conditions,IC50 [nM]
[NH2][Pt]([NH2])([Cl])[Cl],LNCaP,MTT,72 h,10200
Cc1sc2c(c1C)C(c1ccc(Cl)cc1)=N[C@@H](CC(=O)NCCCCCCCCNC(=O)COc1cccc3c1C(=O)N(C1CCC(=O)NC1=O)C3=O)c1nnc(C)n1-2 (stereo partly shown),Jurkat,ATP luminescence,72 h,39
COc1cc2c3c(n(CCCNCCO)c(=O)c2cc1OC)-c1nc2c(cc1C3=O)OCO2,MOLT-4,MTS,72 h,12
COc1ccc(-c2cc(C(=O)Nc3ccccc3)c3cc(-c4ccccc4)ccc3n2)cc1,MIA PaCa-2,MTT,48 h,48300
Nc1ccc(/C=C/C(=O)N2CCc3c(oc4c(-c5ccc(F)cc5)cc(-c5ccc(C(=O)N6CCOCC6)nn5)cc34)C2)cn1,MIA PaCa-2,CCK-8,72 h,460
C=C(F)C(=O)N1CCN(c2nc(OC[C@@H]3CCCN3C)nc3c2CCN(c2cccc4cccc(Cl)c24)C3)C[C@@H]1CC#N,MIA PaCa-2,ATP luminescence,,56.5
COc1ccc(F)cc1-c1ccc2nc(-c3ccccc3)cc(C(=O)Nc3ccccc3)c2c1,MIA PaCa-2,MTT,48 h,> 50000
COc1cc2c3c(n(CCCn4ccnc4)c(=O)c2cc1OC)-c1nc2c(cc1C3=O)OCO2,MOLT-4,MTS,72 h,43
Nc1ccc(/C=C/C(=O)N2CCc3c(oc4c(-c5ccc(F)cc5)cc(-c5cnc(C(=O)N6CCC(F)(F)CC6)nc5)cc34)C2)cn1,MIA PaCa-2,CCK-8,72 h,1360
CC1(C)CCC(c2ccc(Cl)cc2)=C(CN2CCN(c3ccc(C(=O)NS(=O)(=O)c4ccc(N[C@H](CCN5CCOCC5)CSc5ccccc5)c(S(=O)(=O)C(F)(F)F)c4)cc3)CC2)C1,human Platelet,MTS,24 h,6.4
COc1ccc(-c2cc(C(=O)Nc3ccccc3)c3cc(-c4cc(F)ccc4OC)ccc3n2)cc1,MIA PaCa-2,MTT,48 h,> 50000
COc1cc2c3c(n(CCCNC(C)C)c(=O)c2cc1OC)-c1nc2c(cc1C3=O)OCO2,MOLT-4,MTS,72 h,19
COc1cccc2c1C(=O)c1c(O)c3c(c(O)c1C2=O)C[C@@](O)(C(=O)CO)C[C@@H]3O[C@H]1C[C@H](N)[C@H](O)[C@H](C)O1,MIA PaCa-2,MTT,48 h,25300
C=CC(=O)N1CCN(c2nc(=O)n(-c3c(C)ccnc3C(C)C)c3nc(-c4c(O)cccc4F)c(F)cc23)[C@@H](C)C1,SW837,ATP luminescence,,46.3
COc1ccc(-c2cc(C(=O)Nc3ccccc3)c3cc(-c4ccc(Cl)cc4)ccc3n2)cc1,MIA PaCa-2,MTT,48 h,> 50000
COc1cc2c3c(n(CCCN4CCOCC4)c(=O)c2cc1OC)-c1nc2c(cc1C3=O)OCO2,MOLT-4,MTS,72 h,113
CN1CCC(NC(=O)c2ccc(-c3cc(-c4ccsc4)c4oc5c(c4c3)CCN(C(=O)/C=C/c3ccc(N)nc3)C5)nn2)C(F)(F)C1 (stereo not shown),MIA PaCa-2,CCK-8,72 h,650
CCNCCCn1c2c(c3cc(OC)c(OC)cc3c1=O)C(=O)c1cc3c(nc1-2)OCO3,KMS-27,MTS,72 h,141
Nc1ccc(/C=C/C(=O)N2CCc3c(oc4c(-c5ccc(F)cc5)cc(-c5ccc(C(=O)N6CCC(F)(F)CC6)cc5F)cc34)C2)cn1,MIA PaCa-2,CCK-8,72 h,2660
